This is an account of results in ChEMBL document CHEMBL4680070, “A second generation of 1,2,4-oxadiazole derivatives with enhanced solubility for inhibition of 3-hydroxykynurenine transaminase (HKT) from Aedes aegypti” (RSC Med Chem, 2021).

Calls of active or inactive are those of the source. No cut-off for these calls is given here.

One assay deals with 3-hydroxykynurenine transaminase (Aedes aegypti) (UniProt Q0IG34). As to the kind of experiment: Competitive inhibition of Aedes aegypti 3-hydroxykynurenine transaminase at 300 uM using varying level of 3-D,L hydroxy kynurenine as substrate by Lineweaver-Burk plot analysis.
Sequence of 3-hydroxykynurenine transaminase (Aedes aegypti) (Q0IG34 whole entry): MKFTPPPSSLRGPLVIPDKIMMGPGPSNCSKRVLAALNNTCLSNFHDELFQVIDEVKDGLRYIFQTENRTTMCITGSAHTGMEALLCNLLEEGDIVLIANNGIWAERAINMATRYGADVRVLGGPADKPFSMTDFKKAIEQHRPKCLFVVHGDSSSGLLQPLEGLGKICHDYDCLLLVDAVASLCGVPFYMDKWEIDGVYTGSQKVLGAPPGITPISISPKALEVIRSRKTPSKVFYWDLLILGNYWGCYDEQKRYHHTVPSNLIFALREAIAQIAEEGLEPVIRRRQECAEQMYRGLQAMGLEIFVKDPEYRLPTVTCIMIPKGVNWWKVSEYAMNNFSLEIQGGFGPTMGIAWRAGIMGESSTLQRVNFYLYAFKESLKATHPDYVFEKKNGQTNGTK
For `O=C(O)CCc1nc(-c2ccccc2)no1`, the inhibition result was “Active”.

System in a further assay: not listed separately
In words: Inhibition of recombinant Aedes aegypti RecLab N-terminal Trx-fused/His6-tagged 3-hydroxykynurenine transaminase H360M mutant expressed in Escherichia coli Rosetta 2 (DE3) assessed as reduction in conversion of 3-hydroxy kynurenine to xanthurenic-acid using 3-D,L hydroxy kynurenine as substrate preincubated with PLP cofactor and enzyme and 30 mins later incubated with 3-D,L-HK and measured after 5 mins by microplate reader assay. In short, it runs like this: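 Recombinant AeHKT (2 μg) in 200 mM HEPES/100 mM NaCl with 2 mM 3-D,L-HK, 2 mM sodium pyruvate and 40 μM PLP. Reaction ran 5 min at 50 °C and was stopped with 10 mM FeCl3 in 0.1 M HCl. The XA–Fe3+ complex was read at 570 nm, and XA was quantified against a calibration curve. Run in duplicate.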
What is called IC50 is the midpoint of a concentration-inhibition curve. `O=C(O)CCCc1nc(-c2ccc(C(F)(F)F)cc2)no1`: the IC50 was 70 µM.
Take `O=C(O)CCCc1nc(-c2ccc(Br)cc2)no1`: the half-maximal inhibitory concentration (IC50) was found to be 110 µM.
On to `O=C(O)CCCc1nc(-c2ccc(I)cc2)no1`, for which the IC50 came out at 42 µM.
Still for that read-out and setting: then `Cc1ccccc1-c1noc(CCC(=O)O)n1`, with 339 µM; and `Cc1ccc(-c2noc(CCCC(=O)O)n2)cc1`, with 88 µM.
Still for that read-out and setting: the same measure for `O=C(O)CCCc1nc(-c2cccc3ccccc23)no1`: 63 µM.
The same measure, in the same setting: then `COc1cccc(-c2noc(CCC(=O)O)n2)c1`, with 157 µM; and `O=C(O)CCc1nc(-c2ccccc2F)no1`, with 116 µM; and `O=C(O)CCc1nc(-c2ccccc2Cl)no1`, with 77 µM.
On to `O=C(O)CCc1nc(-c2ccc(Cl)c(Cl)c2)no1`, for which the IC50 was 86 µM.
Take `Cc1cccc(-c2noc(CCCC(=O)O)n2)c1`: the half-inhibitory concentration (IC50) came out at 54 µM.
On the same count and under the same terms, then `O=C(O)CCc1nc(-c2cccs2)no1`, with 68 µM; and `O=C(O)CCc1nc(-c2cccc([N+](=O)[O-])c2)no1`, with 85 µM.
As for `O=C(O)CCc1nc(-c2ccc(F)cc2)no1`, the IC50 was found to be 124 µM.
On the same count and under the same terms, then `O=C(O)CCCc1nc(-c2ccccc2)no1`, with 72 µM; and `O=C(O)CCc1nc(-c2ccc3c(c2)OCO3)no1`, with 83 µM.
Same read-out and setting: then `O=C(O)CCc1nc(-c2ccccc2)no1`, with 139 µM; and `COc1ccc(-c2noc(CCC(=O)O)n2)cc1`, with 35 µM.
The same measure, in the same setting: the same measure for `O=C(O)CCCc1nc(-c2ccc(Cl)cc2)no1`: 294 µM; for `COc1ccc(-c2noc(CCCC(=O)O)n2)cc1`: 101 µM; for `Cc1cccc(-c2noc(CCC(=O)O)n2)c1`: 110 µM.
For the compound `O=C(O)CCc1nc(-c2ccc(C(F)(F)F)cc2)no1`, the half-inhibitory concentration (IC50) worked out at 42 µM.
Regarding `Cc1ccc(-c2noc(CCC(=O)O)n2)cc1`, the 50% inhibitory concentration (IC50) worked out at 73 µM.
Regarding `O=C(O)CCc1nc(-c2ccco2)no1`, the IC50 stood at 84 µM.
The same measure, in the same setting: then `O=C(O)CCCc1nc(-c2ccc(Cl)c(Cl)c2)no1`, with 64 µM.
Same read-out and setting: then `O=C(O)CCc1nc(-c2ccc(Cl)cc2)no1`, with 85 µM; and `O=C(O)CCc1nc(-c2cccc(Br)c2)no1`, with 61 µM.
`O=C(O)CCCc1nc(-c2ccc3c(c2)OCO3)no1`: the 50% inhibitory concentration (IC50) came to 87 µM.
In the case of `O=C(O)CCc1nc(-c2ccc(Br)cc2)no1`, the IC50 came out at 119 µM.
For the compound `O=C(O)CCc1nc(-c2ccc([N+](=O)[O-])cc2)no1`, the IC50 stood at 76 µM.
